High-throughput results deposited in PubChem BioAssay by several laboratories.
NR2E3 ag-1 – human photoreceptor-specific nuclear receptor agonism; Q9Y5X4; CHO-S Gal4-NCOR/VP16-NR2E3 two-hybrid, luciferase; inhibition of corepressor binding, % at 3.98 µM; actives 0.35% (n = 360,000); AID 602229;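 active means inhibition above the mean of all tested compounds plus 3 SD, cut at about 70% in these data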;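 further: 0% = DMSO with NR2E3 transfected cells and 100% = cells lacking NR2E3 construct; higher means lower luciferase signal from less NR2E3 corepressor binding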
Target sequence (Q9Y5X4 whole entry, looked up, the tested form may be a part): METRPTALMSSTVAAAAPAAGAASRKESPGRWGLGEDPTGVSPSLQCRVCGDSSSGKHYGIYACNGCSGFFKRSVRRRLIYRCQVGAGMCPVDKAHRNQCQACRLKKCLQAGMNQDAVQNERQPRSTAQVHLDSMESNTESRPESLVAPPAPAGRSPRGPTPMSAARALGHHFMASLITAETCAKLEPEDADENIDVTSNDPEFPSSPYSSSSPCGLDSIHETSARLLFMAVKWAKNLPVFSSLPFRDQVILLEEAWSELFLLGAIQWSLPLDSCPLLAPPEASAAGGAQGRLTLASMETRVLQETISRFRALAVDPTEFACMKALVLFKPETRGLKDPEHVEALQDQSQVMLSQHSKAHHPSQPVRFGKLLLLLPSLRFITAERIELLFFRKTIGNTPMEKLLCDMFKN
MPTP inh – permeability transition pore inhibition | AID 602449 | isolated mouse mitochondria, Ca2+ swelling absorbance, 30 min | actives 1.4% (n = 360,000) | inhibition, % at 10 µM;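 active means inhibition of 50% or more, scaled per plate between neutral and stimulator controls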;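 further: 0% = DMSO wells given calcium and 100% = 1 mM EGTA wells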
aDG glyco act – increases alpha dystroglycan glycosylation | AID 624168 | activation, % at 10 µM | Pro5-aDG cells, alpha-DG glycosylation AlphaScreen (IIH6); 0% Pro5, 100% B10-LARGE cell signal | actives 0.22% (n = 360,000);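 active means activation of at least 8% versus controls, or a plate z-score of at least 8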;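 further: Pro5 are CHO cells carrying HIG-tagged alpha-DG that lacks glycosylation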
Jurkat NFkB inh – lowers PMA/ionomycin-induced NF-kB signal in Jurkat cells | PMA/ionomycin-induced NF-kB luciferase reporter, luminescence | inhibition, % at 4 µM | actives 0.53% (n = 330,000) | AID 435003; in the data active means inhibition above about 50%
697 NFkB inh – lowers PMA/ionomycin-induced NF-kB signal in 697 B cells; 697 B-cell NF-kB luciferase reporter, 16 h; inhibition, % at 4 µM; actives 0.33% (n = 330,000); AID 435022; in the data active means inhibition above about 35%
NR2E3 ag-2 – activates human photoreceptor nuclear receptor NR2E3; inhibition of corepressor binding, % at 4.78 µM; actives 0.12% (n = 320,000); GST-NR2E3/biotin-RetCOR TR-FRET, 1536-well; AID 2300;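 active means percent inhibition above the cutoff of mean plus 3 SD of all tested compounds, set per screening campaign, cut at about 20% in these data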;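 further: 0% = DMSO wells and 100% = biotin wells as full block of FRET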
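Material – GST-tagged NR2E3 plus biotinylated RetCOR corepressor · Quantity – NR2E3 fusion 1.35 nM · Times – 5 h incubation at 4 °C · Medium – pH 7.5 Tris-based buffer · Technique – TR-FRET, Eu(K)-anti-GST donor, streptavidin-D2 acceptor, ex 340, em 617/671 nm · Benchmarks – high control biotin, low control 0.6% DMSO · Format – 1536-well plates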
MPTP counter – membrane potential counter-screen of mitochondrial pore inhibitors; shares compounds with MPTP inh; isolated mitochondria, Rhodamine 123 fluorescence; inhibition, % at 10 µM; actives 78% (n = 5,000); in the data active means inhibition above about 22%;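 further: 0% = DMSO vehicle and 100% = positive control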
MPTP abs DR – MPTP inhibition, dose response swelling confirmation. shares compounds with MPTP inh. isolated mitochondria swelling, absorbance. IC50, µM. actives 58% (n = 780). AID 651561; in the data active means IC50 below about 20 µM
MPTP counter DR – MPTP inhibitor counter-screen activity, dose response; IC50, µM; shares compounds with MPTP inh; isolated mitochondria counterscreen, fluorescence read-out; actives 49% (n = 780); in the data active means IC50 below about 80 µM
Active calls of the source: *. In the library only some 2.4% were active in any assay of this set; here they are far more common.

`CCOc1ccccc1-c1cc(C(=O)N/N=C/c2cccnc2)c2ccccc2n1` gave NR2E3 ag-1 1, MPTP inh -2, aDG glyco act 0, Jurkat NFkB inh -5, 697 NFkB inh 22 and NR2E3 ag-2 -1.
Nc1nonc1-n1nnc(C(=O)N/N=C/c2ccco2)c1CSc1ccc(Cl)cc1 was read as NR2E3 ag-1 -21, MPTP inh 1 and aDG glyco act 0.
`COc1ccc(Cl)cc1NC(=O)c1nnn(CC(=O)Nc2ccc(C)c(C)c2)c1N` gave NR2E3 ag-1 2, MPTP inh 3, aDG glyco act 0, Jurkat NFkB inh 5, 697 NFkB inh 10 and NR2E3 ag-2 1.
`O=C(/C=C/c1cn(CC(O)CN2CCCCCC2)c2ccccc12)c1cccs1` (stereo unspecified) gave NR2E3 ag-1 -22, MPTP inh 80*, aDG glyco act 1, Jurkat NFkB inh -3, 697 NFkB inh -17, NR2E3 ag-2 -4 and MPTP counter -21.
`COC(=O)c1cc(NC(=O)Nc2ccccc2)ccc1Cl` gave NR2E3 ag-1 -50, MPTP inh 76*, aDG glyco act 0, Jurkat NFkB inh -35, 697 NFkB inh -14, NR2E3 ag-2 -2 and MPTP counter 83*.
For Cc1ccc(C(=O)Nc2ccc(CC(=O)O)cc2)o1 the results were NR2E3 ag-1 -10, MPTP inh 3, aDG glyco act 0, Jurkat NFkB inh 6, 697 NFkB inh 6 and NR2E3 ag-2 -2.
`CC(Oc1ccc(Cl)cc1Cl)C(=O)Nc1ccc2oc(-c3ccncc3)nc2c1` (stereo unspecified) gave NR2E3 ag-1 -35, MPTP inh 74*, aDG glyco act 0, Jurkat NFkB inh 5, 697 NFkB inh -51, NR2E3 ag-2 1 and MPTP counter 83*.
For COc1ccc(C(=O)OCC(=O)NC2CC2)cc1S(=O)(=O)Nc1ccc(C)cc1 the results were NR2E3 ag-1 4, MPTP inh 0, aDG glyco act 0, Jurkat NFkB inh -5, 697 NFkB inh -15 and NR2E3 ag-2 2.
Screening Cc1cc(Cl)cc(Cl)c1CNc1c([N+](=O)[O-])c(=O)oc2ccccc12 returned NR2E3 ag-1 -10, MPTP inh 90*, aDG glyco act 0, Jurkat NFkB inh 3, 697 NFkB inh -8, NR2E3 ag-2 0 and MPTP counter 96*.
Cc1cc(C)cc(NC(=S)/N=C(\N)Nc2nc(C)c3ccccc3n2)c1 was read as NR2E3 ag-1 2, MPTP inh 56*, aDG glyco act 1, Jurkat NFkB inh 12, 697 NFkB inh -44, NR2E3 ag-2 3, MPTP counter -9, MPTP abs DR >100 and MPTP counter DR >80.
CC(O)(c1cccc(F)c1)c1nc(-c2cc3ccccc3o2)cs1 (stereo unspecified) was read as NR2E3 ag-1 34, MPTP inh 10 and aDG glyco act 0.
`O=C(CC[C@H]1O[C@@H](n2ccc(=O)[nH]c2=O)[C@H](O)[C@@H]1O)N[C@H](Cc1ccccc1)C(=O)NCc1ccc2c(c1)OCO2` gave NR2E3 ag-1 -27, MPTP inh -1 and aDG glyco act 0.
`CN(C)CCCN1c2ccccc2CCc2ccc(Cl)cc21` gave NR2E3 ag-1 -19, MPTP inh 80*, aDG glyco act 1, Jurkat NFkB inh -3, 697 NFkB inh -34, NR2E3 ag-2 1 and MPTP counter -15.
Screening C/C(=N\Nc1cccc([N+](=O)[O-])c1)c1ccccc1O returned NR2E3 ag-1 -61, MPTP inh 1, aDG glyco act 1, Jurkat NFkB inh -59, 697 NFkB inh 11 and NR2E3 ag-2 -2.
